Only some compounds are listed: those with a hit (about 3.7% of all), similar ones and a draw of the others.
HCV core dimer: inhibitors of HCV core protein dimerization, primary screen, biochemical, TR-FRET, high-throughput; TR-FRET GST/Flag-core106 dimerization, 1536-well; inhibition, % at 5 µM; 300,000 compounds, 0.33% hits; AID 1899, 2009;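 active = inhibition above the mean of all tested compounds plus 3 SD, set per screening campaign, cut at about 45% in these data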
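Assay system – GST-tagged and Flag-tagged HCV core protein residues 1-106 · Quantity – core106 proteins, GST 13.5 nM and Flag 17 nM · Benchmarks – unlabelled core106 and no-GST-core106 wells · Read-out basis – percent inhibition of core106 dimerization signal · Detection – time-resolved FRET, ex 340 nm, em 617 and 671 nm · Schedule – 4 h at 22.5 °C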
rCAG RNA binder: binders of r(CAG) RNA repeats, primary screen, biochemical, fluorescence | r(CAG) RNA repeat, TO-PRO-1 dye displacement fluorescence | inhibition, % at 3 µM | 370,000 compounds, 1.3% hits | AID 651821, 2012;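 active = inhibition above the plate cutoff, the mean of all test compounds on that plate plus 3 SD, cut at about 35% in these data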;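 note: 0% = DMSO alone and 100% = 100 µM mitoxantrone as full dye displacement; higher means more dye released from RNA so lower well fluorescence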
TAAR1 antagonist: human TAAR1 antagonists, primary screen, Fluo-8 calcium fluorescence, CHO RD-HGA16 cells. Trace amine-associated receptor 1 (Homo sapiens), Q96RJ0. antagonist. inhibition, % at 3 µM. 360,000 compounds, 1.5% hits;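 active = inhibition above a per-plate cutoff, the mean inhibition of test compounds on that plate plus 3 SD, cut at about 49% in these data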;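 note: 0% = DMSO plus EC80 beta-PEA response and 100% = DMSO alone without agonist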
Target sequence (Q96RJ0 whole entry, looked up): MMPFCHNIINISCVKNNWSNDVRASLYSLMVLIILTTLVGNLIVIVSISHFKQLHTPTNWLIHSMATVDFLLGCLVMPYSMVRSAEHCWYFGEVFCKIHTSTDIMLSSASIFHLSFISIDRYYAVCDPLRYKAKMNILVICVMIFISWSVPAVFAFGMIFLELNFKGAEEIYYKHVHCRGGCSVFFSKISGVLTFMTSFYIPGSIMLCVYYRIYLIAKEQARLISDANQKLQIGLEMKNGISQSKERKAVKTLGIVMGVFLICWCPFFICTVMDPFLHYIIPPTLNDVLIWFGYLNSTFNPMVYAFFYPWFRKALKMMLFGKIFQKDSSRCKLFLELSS
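Assay system: RD-HGA16 CHO cells with stable hTAAR1 and Gα16 / Reagent: EC80 β-phenethylamine stimulus / Doses: 3 µM, single point / Timing: dye loading 75 min at 37 °C, then 30 min room temperature / Measured by: Fluo-8 intracellular calcium dye fluorescence, real-time kinetic reads / Controls: vehicle wells and EC80 agonist wells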
HCV NS3 hel inh: inhibitors of HCV NS3 helicase, primary screen, biochemical, Cy5 molecular beacon fluorescence; NS3 helicase DNA unwinding; Hepatitis C virus NS3 helicase; 290,000 compounds, 0.56% hits; inhibition, % at 10.9 µM; AID 1800, 2009;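 active = inhibition above the mean of all tested compounds plus 3 SD, set per campaign, cut at about 35% in these data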;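 note: 0% = DMSO wells and 100% = thioflavine S control wells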
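System: NS3 helicase fragment of HCV / Schedule: 1 h at 25 °C / Control set: DMSO alone as 0% and 110 µM thioflavine S as 100% / Reagent: Cy5/quencher beacon DNA duplex and ATP to start / Technique: Cy5 fluorescence / Replication: singlicate / Evaluation: % inhibition of end-to-start signal ratio versus controls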
TAAR1 agonist: human TAAR1 agonists, primary screen, Fluo-8 calcium fluorescence, CHO RD-HGA16 cells; Trace amine-associated receptor 1 (Homo sapiens), Q96RJ0; vehicle wells 0%, saturating PEA agonist 100%; activation, % at 3 µM; 360,000 compounds, 0.99% hits; AID 624467, 2012;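 active = activation above the mean activation of all test compounds in the run plus 3 SD, cut at about 38% in these data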
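System: CHO-derived RD-HGA16 cells with stable Gα16 and human TAAR1. Times: 17-24 h plating, Fluo-8 75 min 37 °C, 30 min RT. Measured by: calcium-sensitive Fluo-8 signal, excitation 470-495, emission 515-575 nm. Read-out basis: % activation relative to PEA EC100 response. Control set: DMSO and PEA EC100. Repeats: no replicates (n 1).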
NS3 hel confirm: HCV NS3 helicase inhibitors, retest, confirmation, biochemical, Cy5 molecular beacon fluorescence, triplicate; NS3 helicase DNA unwinding; AID 1943, 2009; inhibition, % at 10.9 µM; shares compounds with HCV NS3 hel inh; 1,600 compounds, 31% hits;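 active = inhibition above the mean of all tested compounds plus 3 SD, cutoff set per campaign, cut at about 36% in these data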
FID counter trip: compounds displacing fluorescent DNA intercalator, artefact control for HCV NS3 helicase inhibitor project, biochemical, FID fluorescence, triplicate; shares compounds with HCV NS3 hel inh; DNA fluorescent intercalator displacement; inhibition, % at 7.9 µM; 1,600 compounds, 4% hits; in the data active = inhibition above about 37%;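 note: 0% = vehicle and 100% = reference compound; higher means more displacement of ethidium bromide from the DNA hairpin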
* = called active by the depositor; / = no result given.

SMILES	HCV core dimer	rCAG RNA binder	TAAR1 antagonist	HCV NS3 hel inh	TAAR1 agonist	NS3 hel confirm	FID counter trip
Oc1ccc(/C=N/n2c(-c3ccco3)csc2=Nc2cccnc2)c(O)c1	2	18	-20	-6	0	/	/
COCCNC(=O)c1cc2c(=O)[nH]c3ccccc3c2s1	6	9	2	70*	3	-8	4
COc1ccc(-c2cc(C(=O)NN=Cc3ccc(O)c(OC)c3)[nH]n2)cc1	/	8	/	/	/	/	/
COc1ccc(C2C(C#N)=C(N)Oc3cc4c(cc32)OCO4)cc1 (configuration not stated)	0	8	-8	40*	5	-16	-9
COc1ccc(NC(=O)Nc2ccccc2C(=O)N2CCCC2)cc1OC	/	2	/	/	/	/	/
CCCCCC[C@@H](CCCc1ccccc1OC)CN(CCCC)S(C)(=O)=O	/	2	/	/	/	/	/
CCc1nc(OCc2ccco2)c2sc3nc4c(cc3c2n1)COC(C)(C)C4	14	5	-5	48*	10	-14	-18
COCCOC(=O)c1[nH]c2c(c1C)C(=O)CC(c1ccco1)C2 (configuration not stated)	42	25	-1	47*	1	-6	2
COc1cc(OC)nc(Nc2nc(C(N)Cc3ccccc3)cs2)n1 (configuration not stated)	/	21	-7	/	18	/	/
COC(=O)c1ccc(Cn2nnc3c(=O)[nH]c(C4CCCN(S(=O)(=O)c5ccc(C)cc5)C4)nc32)cc1 (configuration not stated)	21	3	-4	2	1	/	/
O=C(O)c1ccc2c(c1)C(=O)/C(=C\c1ccco1)C2=O	-19	18	-5	62*	2	-15	11
C=CCN1C(=O)[C@H](CC(=O)N2CCCC2)[C@@]2(C(=O)OCC)CCCC=C12	/	1	/	/	/	/	/
COC(=O)CSc1nc2ccc(C)cc2[nH]1	5	-1	2	-6	1	/	/
CSc1ccc(CN2CCCC(CNC(=O)c3ccc(F)cc3)C2)cc1 (configuration not stated)	-7	-6	-24	43*	2	-11	33
Oc1ccc(Br)cc1C=Nc1ccc2c3c(cccc13)CC2	-21	-21	2	48*	5	-5	12
S=c1[nH]nc(-c2cc(-c3ccccc3)n[nH]2)n1/N=C/c1ccc(Cl)c(Cl)c1	11	8	-29	0	-1	/	/
C#CCNC(=O)C[C@H]1C[C@@]2(C(=O)OC)C(=C[C@H](COCc3ccccc3)O[C@@H]2C)N(Cc2ccco2)C1=O	/	3	/	/	/	/	/
COc1cc(/C=C2\C(=N)N3N=C(C)SC3=NC2=O)cc(OC)c1OCCOc1ccccc1C	8	14	2	45*	-2	17	-11
COC(=O)c1ccc(COc2ccccc2/C=C(\C#N)C(=O)Nc2ccc(C)cc2)cc1	6	-2	-2	3	0	/	/
Cc1c(C(=O)N/N=C/c2cccnc2)sc(=S)n1C	2	8	22	-10	-1	/	/
O=C(O)c1cccc(NC(=O)c2cn(-c3ccccc3)nc2-c2ccncc2)c1	-4	14	-12	-4	5	/	/
Cc1ccc(-n2c(C)cc(-c3csc(N)n3)c2C)cc1	43	17	-7	83*	0	8	23
Cc1ccc(OCC(=O)N2CCc3ccccc3C2)cc1C	/	0	-25	/	19	/	/
Cc1cc(SCC(=O)NN=C2CCN(C(C)C)CC2)c(C)cc1Br	-2	5	-1	-10	2	/	/
CC(=O)c1ccc(N(CC(=O)NC2CCCC2)C(=O)CNC(=O)c2cccs2)cc1	-7	3	6	37*	-2	-8	-11
SMILES	HCV core dimer	rCAG RNA binder	TAAR1 antagonist	HCV NS3 hel inh	TAAR1 agonist	NS3 hel confirm	FID counter trip
Cc1ccc(/C=C/c2ccc3cccc(O)c3n2)s1	6	10	8	49*	-4	11	-2
Cn1c(SCC2CCC2)nnc1-c1ccco1	/	-1	/	/	/	/	/
COc1ccc(-c2nn(-c3ccccc3)cc2C(=O)N2CCN(S(=O)(=O)c3ccccc3[N+](=O)[O-])CC2)cc1	/	9	20	/	15	/	/
O=c1[nH]c(/C=C/c2ccc([N+](=O)[O-])cc2)c([N+](=O)[O-])c(=O)[nH]1	/	14	-10	60*	5	-15	8
COc1ccc(OCC(=O)Nc2ccc3c(c2)nc(CCn2ccccc2=O)n3C)cc1	4	-1	-9	45*	3	-16	-34
O=C(N/N=C/c1c(O)ccc2ccccc12)c1cccnc1	-2	3	3	87*	16	29	-18
CCCC1CCC2(CCC(=O)N2CCO)CC1 (configuration not stated)	/	2	/	/	/	/	/
O=[N+]([O-])c1cc(Br)c(O)c(C=Nc2ccc(N3CCOCC3)cc2)c1	-1	24	1	37*	11	-20	8
Cn1cccc1C(=O)N1CCN(S(=O)(=O)c2ccccc2F)CC1	/	2	/	/	/	/	/
COc1ccccc1-c1cc(C(=O)N2CCc3ccccc3C2)c2ccccc2n1	24	/	/	37*	/	-17	-41
O=C(C=C1SCCS1)/C=C/c1ccco1	32	10	5	38*	13	34	3
COc1cccc(S(=O)(=O)NCc2ccc(C(=O)Nc3ccc(Cl)cc3)cc2)c1	8	8	10	-13	2	/	/
Cc1cc(C(=O)Nc2cccc(/C=C/C(=O)O)c2)c(C)o1	0	5	7	12	6	/	/
Cn1cc(C=C2C(=O)CC(C)(C)CC2=O)c2ccccc21	-3	0	17	38*	1	-1	4
COc1ccc(C(=O)CC(=O)C(=O)Nc2ccc(C)cc2Cl)cc1	3	2	-12	38*	8	-30	3
COC(=O)[C@]12C[C@H](CC(=O)NCCCCc3ccccc3)C(=O)N(CCc3ccc(OC)c(OC)c3)C1=C[C@H](C1CCCC1)O[C@@H]2C	/	8	/	/	/	/	/
Cc1ccc(S(=O)(=O)N2[C@@H](c3ccc(C#N)cc3)C(C(=O)O)=C[C@H]2C(C)(C)C)cc1	/	31	-4	/	1	/	/
CN1C(=O)Nc2cccc3cccc1c23	-7	0	-11	42*	8	-12	6
CC(=O)N1c2ccccc2C(=O)NCC1C(=O)NC(C)(C)C (configuration not stated)	/	1	/	/	/	/	/
Cc1ccccc1NC(=O)C[C@H]1CC[C@H]2[C@@H](COc3ccc(NC(=O)Nc4ccccc4)cc3C(=O)N2C)O1	/	7	/	/	/	/	/

Bioassay records (PubChem BioAssay)
